Active and inactive are the calls of the source. No cut-off for these calls is given here.
Key:
[1] = tested on: Biomphalaria glabrata; experiment: Molluscicidal activity against Biomphalaria glabrata assessed as mortality after 24 hrs; format: functional
In short: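 Test organism: the snail Biomphalaria glabrata. Pure compound was made up as a 20 mg/mL stock in EtOH, and an aliquot of this stock was diluted with distilled water to give the snail exposure solution. Snails were scored for death, and LC50 values were reported.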

[2] = Cytotoxicity against mouse Neuro2a cells up to 100 uM; format: cell-based; conditions: n2a
[3] = tested on: NCI-H460; experiment: Cytotoxicity against human H460 cells up to 100 uM; format: cell-based
[4] = tested on: Candida albicans; experiment: Antifungal activity against Candida albicans; format: functional, organism-based
[5] = tested on: Staphylococcus aureus; experiment: Antibacterial activity against methicillin-resistant Staphylococcus aureus; format: functional, organism-based

Structure (SMILES) | LC50 [1] | Activity [2] | Activity [3] | Activity [4] | Activity [5]
COC(/C=C/CO)=C/C(=O)N1C(=O)C=C[C@@H]1C [PALMYRROLINONE] | 6 µM | Non-toxic | Non-toxic | inactive | inactive
COC1=CC(=O)S[C@@H](CO)C1 [THIOPALMYRONE] | 8.3 µM | Non-toxic | Non-toxic | inactive | inactive
